Data from ChEMBL document CHEMBL1135391, “Anti-Helicobacter pylori agents. 5. 2-(Substituted guanidino)-4-arylthiazoles and aryloxazole analogues” (2002).
In brackets after ≈: the same amount, converted by molar mass.

Tests used:
[1] = tested on: Helicobacter pylori; experiment: Minimum inhibitory concentration required to inhibit macroscopic colonial growth of Helicobacter pylori; ranges from (1.56-12.5); type: functional
Procedure, shortened: (§1)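 Agar dilution against 10 H. pylori strains (8001, 8003, 8004, 8007, 8008, 8009, 8011, 9005, FP1530, FP1532). Strains precultured 3 days at 37 °C on Brucella agar with 3% horse serum and 2% starch, then adjusted to McFarland No. 1. A 10²-fold dilution was spotted onto Brucella agar with 7% lysed horse blood and 2-fold drug dilutions. Plates incubated 3 days at 37 °C under 10% CO2. MIC is the lowest concentration preventing visible colonies; mean and range span the 10 strains.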

[2] = species on record: Cavia porcellus; experiment: Inhibition of histamine-stimulated chronotropic response in isolated guinea pig right atrium at 1*10e-4 g/mL; type: functional, Cardiac atrium
[3] = tested on: Helicobacter pylori; experiment: Minimum inhibitory concentration required to inhibit macroscopic colonial growth of Helicobacter pylori; ranges from (0.1-0.78); type: functional; procedure, shortened: as §1
[4] = tested on: Helicobacter pylori; experiment: Minimum inhibitory concentration required to inhibit macroscopic colonial growth of Helicobacter pylori; ranges from (6.25-25); type: functional; procedure, shortened: as §1
[5] = tested on: Rattus norvegicus; experiment: Inhibition of histamine-stimulated gastric acid secretion in lumen-perfused stomach of anesthetized rats after 1 mg/kg iv administration; type: functional
Procedure, shortened: (§2)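 Male Sprague-Dawley rats, about 250 g, fasted 24 h and anesthetized with urethane 1.25 g/kg ip. Stomach lumen perfused with saline, perfusate titrated with 25 mM NaOH. Acid secretion was driven by iv histamine infusion at 3 mg/kg/h. At plateau, compound 1 mg/kg iv. Read-out is maximal inhibition of acid output, n = 2.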

[6] = species on record: Cavia porcellus; experiment: Inhibition of histamine-stimulated chronotropic response in isolated guinea pig right atrium at 1*10e-6 g/mL; type: functional, Cardiac atrium
Procedure, shortened: (§3)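 Guinea pig atrial strip in Thyrode solution at 30 °C, gassed with 95% O2-5% CO2, initial tension 0.3-0.6 g. Beating rate recorded. Histamine hydrochloride 1 × 10⁻⁶ g/mL was given first. After washout, test compound at 1 × 10⁻⁶ g/mL was added 30 min later. Percent inhibition compares histamine-induced rate increases before and 30 min after compound.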

[7] = tested on: Helicobacter pylori; experiment: Minimum inhibitory concentration required to inhibit macroscopic colonial growth of Helicobacter pylori; ranges from (0.025-0.39); type: functional; procedure, shortened: as §1
[8] = tested on: Helicobacter pylori; experiment: Minimum inhibitory concentration required to inhibit macroscopic colonial growth of Helicobacter pylori; ranges from ([…]-6.25); type: functional; procedure, shortened: as §1
[9] = tested on: Helicobacter pylori; experiment: Minimum inhibitory concentration required to inhibit macroscopic colonial growth of Helicobacter pylori; ranges from (3.13-12.5); type: functional; procedure, shortened: as §1
[10] = tested on: Helicobacter pylori; experiment: Minimum inhibitory concentration required to inhibit macroscopic colonial growth of Helicobacter pylori; ranges from(1.56-25); type: functional; procedure, shortened: as §1
[11] = tested on: Helicobacter pylori; experiment: Minimum inhibitory concentration required to inhibit macroscopic colonial growth of Helicobacter pylori; ranges from (0.00625-0.1); type: functional; procedure, shortened: as §1
[12] = tested on: Helicobacter pylori; experiment: Minimum inhibitory concentration required to inhibit macroscopic colonial growth of Helicobacter pylori; ranges from (0.39-6.25); type: functional; procedure, shortened: as §1
[13] = tested on: Helicobacter pylori; experiment: Minimum inhibitory concentration required to inhibit macroscopic colonial growth of Helicobacter pylori; ranges from (0.025-0.1); type: functional; procedure, shortened: as §1
[14] = tested on: Helicobacter pylori; experiment: Minimum inhibitory concentration required to inhibit macroscopic colonial growth of Helicobacter pylori; ranges from (0.05-0.2); type: functional; procedure, shortened: as §1
[15] = tested on: Helicobacter pylori; experiment: Minimum inhibitory concentration required to inhibit macroscopic colonial growth of Helicobacter pylori;ranges from (0.003-0.025); type: functional; procedure, shortened: as §1
[16] = tested on: Helicobacter pylori; experiment: microbe, parasite or virus in culture
[17] = tested on: Helicobacter pylori; experiment: Minimum inhibitory concentration required to inhibit macroscopic colonial growth of Helicobacter pylori;ranges from (0.10-0.78); type: functional; procedure, shortened: as §1
[18] = tested on: Helicobacter pylori; experiment: Minimum inhibitory concentration required to inhibit macroscopic colonial growth of Helicobacter pylori; type: functional; procedure, shortened: as §1
[19] = tested on: Helicobacter pylori; experiment: Minimum inhibitory concentration required to inhibit macroscopic colonial growth of Helicobacter pylori; ranges from (3.13-6.25); type: functional; procedure, shortened: as §1
[20] = tested on: Helicobacter pylori; experiment: Minimum inhibitory concentration required to inhibit macroscopic colonial growth of Helicobacter pylori; ranges from (0.2-1.56); type: functional; procedure, shortened: as §1
[21] = tested on: Helicobacter pylori; experiment: Minimum inhibitory concentration required to inhibit macroscopic colonial growth of Helicobacter pylori; ranges from (3.13-[…]); type: functional; procedure, shortened: as §1
[22] = tested on: Helicobacter pylori; experiment: Minimum inhibitory concentration required to inhibit macroscopic colonial growth of Helicobacter pylori; ranges from (0.78-6.25); type: functional; procedure, shortened: as §1
[23] = tested on: Helicobacter pylori; experiment: Minimum inhibitory concentration required to inhibit macroscopic colonial growth of Helicobacter pylori; ranges from (0.78-1.56); type: functional; procedure, shortened: as §1
[24] = tested on: Helicobacter pylori; experiment: Minimum inhibitory concentration required to inhibit macroscopic colonial growth of Helicobacter pylori; ranges from (0.0125-0.1); type: functional; procedure, shortened: as §1
[25] = tested on: Helicobacter pylori; experiment: Minimum inhibitory concentration required to inhibit macroscopic colonial growth of Helicobacter pylori; ranges from (0.2-3.13); type: functional; procedure, shortened: as §1
[26] = tested on: Helicobacter pylori; experiment: Minimum inhibitory concentration required to inhibit macroscopic colonial growth of Helicobacter pylori; ranges from (0.2-0.78); type: functional; procedure, shortened: as §1
[27] = species on record: Cavia porcellus; experiment: Inhibition of histamine-stimulated chronotropic response in isolated guinea pig right atrium; type: functional, Cardiac atrium; procedure, shortened: as §3
[28] = tested on: Rattus norvegicus; experiment: Inhibition of histamine-stimulated gastric acid secretion in lumen-perfused stomach of anesthetized rats; type: functional; procedure, shortened: as §2
[29] = tested on: Helicobacter pylori; experiment: Minimum inhibitory concentration required to inhibit macroscopic colonial growth of Helicobacter pylori ranges from (6.25-12.5); type: functional; procedure, shortened: as §1

## CC/N=C(\N)Nc1nc(-c2cccc(CNC(C)=O)n2)cs1
[1]
  MIC: 4.7 µg/mL (≈ 14.8 µM)

## CCCC/N=C(\N)Nc1nc(-c2ccc(CNC(C)=O)s2)cs1
[2]
  Inhibition: <10%
[3]
  MIC: 0.32 µg/mL (≈ 0.91 µM)

## CC(=O)NCc1cccc(-c2csc(NC(=N)NCC(F)(F)F)n2)n1
[4]
  MIC: 13.4 µg/mL (≈ 36 µM)

## COc1cccc(CC/N=C(\N)Nc2nc(-c3cccc(CNC(C)=O)n3)cs2)c1
[5]
  inhibition in vivo at 1 mg/kg: 68%
[6]
  Inhibition: 83%
[7]
  MIC: 0.14 µg/mL (≈ 0.33 µM)

## CCCC/N=C(\N)Nc1nc(-c2cccc(CNC(C)=O)n2)co1
[5]
  inhibition in vivo at 1 mg/kg: 92%
[6]
  Inhibition: 81%
[8]
  MIC: 3.9 µg/mL (≈ 11.8 µM)

## COCC/N=C(\N)Nc1nc(-c2cccc(CNC(C)=O)n2)cs1
[9]
  MIC: 6.7 µg/mL (≈ 19.2 µM)

## Cc1ncc([N+](=O)[O-])n1CCO [METRONIDAZOLE]
[10]
  MIC: 5.4 µg/mL (≈ 31.6 µM)

## CCCC/N=C(\N)Nc1nc(-c2ccc(CNC(C)=O)o2)co1
[5]
  inhibition in vivo at 1 mg/kg: 51%
[6]
  Inhibition: 82%
[4]
  MIC: 19.3 µg/mL (≈ 60.4 µM)

## CC1(C)S[C@@H]2[C@H](NC(=O)[C@H](N)c3ccc(O)cc3)C(=O)N2[C@H]1C(=O)O [AMOXICILLIN]
[11]
  MIC: 0.021 µg/mL (≈ 0.0575 µM)

## CCCC/N=C(\N)Nc1nc(-c2cccc(CNC(C)=O)c2)co1
[12]
  MIC: 1.92 µg/mL (≈ 5.83 µM)
[5]
  inhibition in vivo at 1 mg/kg: 60%
[6]
  Inhibition: 93%

## COc1ccccc1CC/N=C(\N)Nc1nc(-c2cccc(CNC(C)=O)n2)cs1
[5]
  inhibition in vivo at 1 mg/kg: 65%
[6]
  Inhibition: 78%
[13]
  MIC: 0.037 µg/mL (≈ 0.0872 µM)

## CC(=O)NCc1cccc(-c2csc(N/C(N)=N/CCC(C)C)n2)n1
[5]
  inhibition in vivo at 1 mg/kg: 86%
[6]
  Inhibition: 80%
[14]
  MIC: 0.1 µg/mL (≈ 0.277 µM)

## COc1ccccc1CC/N=C(\N)Nc1nc(-c2ccc(CNC(C)=O)s2)cs1
[2]
  Inhibition: <10%
[15]
  MIC: 0.0065 µg/mL (≈ 0.0151 µM)

## CN/C(=N\CCSCc1nc[nH]c1C)NC#N [CIMETIDINE]
[5]
  inhibition in vivo at 1 mg/kg: 53%
[16]
  MIC: 1130 µg/mL (≈ 4480 µM)
[6]
  Inhibition: 43%

## COc1ccccc1CC/N=C(\N)Nc1nc(-c2cccc(CNC(C)=O)c2)co1
[5]
  inhibition in vivo at 1 mg/kg: 40%
[6]
  Inhibition: 65%
[17]
  MIC: 0.3 µg/mL (≈ 0.736 µM)

## CC[C@H]1OC(=O)[C@H](C)[C@@H](O[C@H]2C[C@@](C)(OC)[C@@H](O)[C@H](C)O2)[C@H](C)[C@@H](O[C@@H]2O[C@H](C)C[C@H](N(C)C)[C@H]2O)[C@](C)(OC)C[C@@H](C)C(=O)[C@H](C)[C@@H](O)[C@]1(C)O [CLARITHROMYCIN]
[18]
  MIC: 0.057 µg/mL (≈ 0.0762 µM)

## COc1ccccc1CC/N=C(\N)Nc1nc(-c2cc(CNC(C)=O)on2)cs1
[19]
  MIC: 4.4 µg/mL (≈ 10.6 µM)
[6]
  Inhibition: <10%

## CCCC/N=C(\N)Nc1nc(-c2csc(CNC(C)=O)n2)cs1
[5]
  inhibition in vivo at 1 mg/kg: 50%
[6]
  Inhibition: 85%
[20]
  MIC: 0.52 µg/mL (≈ 1.48 µM)

## CCCC/N=C(\N)Nc1nc(-c2nc(CNC(C)=O)no2)cs1
[6]
  Inhibition: <10%
[9]
  MIC: 10.9 µg/mL (≈ 32.3 µM)

## C/N=C(\N)Nc1nc(-c2cccc(CNC(C)=O)n2)cs1
[21]
  MIC: 5.1 µg/mL (≈ 16.8 µM)

## CCCC/N=C(\N)Nc1nc(-c2cccc(CNC(C)=O)n2)cs1
[5]
  inhibition in vivo at 1 mg/kg: 76%
[6]
  Inhibition: 100%
[20]
  MIC: 0.59 µg/mL (≈ 1.7 µM)

## CCC/N=C(\N)Nc1nc(-c2cccc(CNC(C)=O)n2)cs1
[22]
  MIC: 2.9 µg/mL (≈ 8.72 µM)

## CC(=O)NCc1cccc(-c2csc(N/C(N)=N/CCN(C)C)n2)n1
[18]
  MIC: > 100 µg/mL

## CSCC/N=C(\N)Nc1nc(-c2cccc(CNC(C)=O)n2)cs1
[23]
  MIC: 1.1 µg/mL (≈ 3.02 µM)

## COc1ccccc1CC/N=C(\N)Nc1nc(-c2csc(CNC(C)=O)n2)cs1
[24]
  MIC: 0.043 µg/mL (≈ 0.0999 µM)
[5]
  inhibition in vivo at 1 mg/kg: 23%
[6]
  Inhibition: 30%

## BISMUTH SUBCITRATE
[18]
  MIC: 18 µg/mL

## CCCC/N=C(\N)Nc1nc(-c2ccnc(CNC(C)=O)n2)cs1
[19]
  MIC: 4.1 µg/mL (≈ 11.8 µM)
[6]
  Inhibition: <10%

## COc1ccccc1CC/N=C(\N)Nc1nc(-c2ncc(CNC(C)=O)o2)cs1
[5]
  inhibition in vivo at 1 mg/kg: 50%
[6]
  Inhibition: 37%
[25]
  MIC: 1.1 µg/mL (≈ 2.65 µM)

## COc1ccc(CC/N=C(\N)Nc2nc(-c3cccc(CNC(C)=O)n3)cs2)cc1
[5]
  inhibition in vivo at 1 mg/kg: 18%
[6]
  Inhibition: 24%
[26]
  MIC: 0.42 µg/mL (≈ 0.989 µM)

## CNC(=C[N+](=O)[O-])NCCSCc1ccc(CN(C)C)o1 [RANITIDINE]
[27]
  Inhibition: 44%
[18]
  MIC: > 1600 µg/mL
[28]
  Inhibition: 72%

## CC(=O)NCc1cccc(-c2csc(NC(=N)NCCc3ccccc3)n2)n1
[5]
  Inhibition: 50%
[6]
  Inhibition: 71%
[14]
  MIC: 0.1 µg/mL (≈ 0.253 µM)

## COc1ccccc1CC/N=C(\N)Nc1nc(-c2c[nH]c(CNC(C)=O)n2)cs1
[29]
  MIC: 10.2 µg/mL (≈ 24.7 µM)

## CC(=O)NCC/N=C(\N)Nc1nc(-c2cccc(CNC(C)=O)n2)cs1
[4]
  MIC: 11.5 µg/mL (≈ 30.6 µM)
